Bioassay records from PubChem BioAssay.
In the library only some 2.4% were active in any assay of this set; here they are far more common.
Fh CTSL1 inh = blocks F. hepatica cathepsin L1 in PFM18AAP counter-screen | recombinant F. hepatica cathepsin L1, Z-Leu-Arg-MCA fluorescence | inhibition, % at 5.96 µM | 300,000 tested, 0.49% active;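 active means inhibition above the mean of all tested compounds plus 3 SD, set per screening campaign, cut at about 17% in these data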
H9c2 protect = myocardial damage modulation in H9c2 cells. protection from H2O2 cell death, % at 20 µM. H9c2 cardiomyocytes, H2O2 injury protection, ATPLite, 2 h. 360,000 tested, 0.63% active;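 active means compounds giving at least 50% protection of heart cells from peroxide-induced death in the single-dose screen, raw or plate-pattern-corrected value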
pCIP destab = compounds decreasing mouse p/CIP protein stability | Q05BA5 | F442A p/CIP-EGFP cells, EGFP fluorescence, 16 h | decrease of EGFP signal, % at 10 µM | 290,000 tested, 0.01% active;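 active means EGFP signal decrease of at least 30% at 10 µM or well 3 SD below plate mean, unless failing retest; inactive means the rest, including hits failing retest or dose response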
PP5 primary = inhibitors of human protein phosphatase 5 (PP5); 320,000 tested, 0.18% active; purified PP5c, OMFP substrate fluorescence; P53041; inhibition, % at 6.7 µM;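 active means inhibition above the campaign's mean inhibition across all tested compounds plus 3 SD, cut at about 9.5% in these data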
JMJD2C inh = human JMJD2C demethylase inhibition; Q9H3R0; GST-JMJD2C(1-420) H3K9me3 demethylation, DELFIA europium; inhibition, % at 2.35 µM; 330,000 tested, 0.069% active;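 active means more than half of a compound's replicate wells show inhibition beyond 50%, single wells judged on their own value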;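 further: signal counts dimethyl H3K9 product captured on neutravidin plate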
Target sequence (Q9H3R0 1-420 limits assumed): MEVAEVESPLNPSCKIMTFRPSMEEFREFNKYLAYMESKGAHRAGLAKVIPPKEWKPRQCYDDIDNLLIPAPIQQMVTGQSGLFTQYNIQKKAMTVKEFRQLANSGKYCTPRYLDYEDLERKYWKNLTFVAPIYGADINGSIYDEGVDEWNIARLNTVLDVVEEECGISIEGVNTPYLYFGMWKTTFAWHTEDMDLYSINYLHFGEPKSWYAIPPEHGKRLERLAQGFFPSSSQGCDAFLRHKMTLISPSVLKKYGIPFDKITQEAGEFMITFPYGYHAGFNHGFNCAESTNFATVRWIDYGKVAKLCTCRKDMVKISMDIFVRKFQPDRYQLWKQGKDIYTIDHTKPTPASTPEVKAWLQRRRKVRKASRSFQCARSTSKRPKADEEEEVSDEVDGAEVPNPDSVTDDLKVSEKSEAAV
T cruzi repl = blocks replication of Trypanosoma cruzi; T. cruzi beta-gal in NIH3T3, luminescence, 90 h; 300,000 tested, 1.4% active; inhibition, % (no concentration beside the values);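 active means mean inhibition across valid replicates above about 55%, limit read from the data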;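 further: signal also drops with host cell toxicity which is not excluded here; higher percent means less beta-gal luminescence so fewer parasites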
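Incubation – ≥90 h infection period, 3 h prior cell attachment · System – NIH/3T3 fibroblasts plus reporter T. cruzi · Doses – compound pinned at 50 nL/well, DMSO · Read-out basis – percent inhibition of parasite-derived β-gal signal · Signal – luminescent β-galactosidase signal after 60 min lysis · Also added – 5000 T. cruzi trypomastigotes/well · Medium – Low-serum DMEM with 2% FBS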
Numbers stand for hits; 0 = inactive; - = no result given.

SMILES | Fh CTSL1 inh | H9c2 protect | pCIP destab | PP5 primary | JMJD2C inh | T cruzi repl
Cc1nn(Cc2ccc(Cl)cc2Cl)c(C)c1NC(=O)c1ccc(COc2cc(Cl)ccc2Cl)o1 | 0 | 0 | 0 | 0 | 0 | 59.5
O=C(CN(c1cccc([N+](=O)[O-])c1)S(=O)(=O)c1ccccc1)NCc1ccccc1 | 0 | 0 | 0 | 0 | 0 | 0
CCN(Cc1ccc2c(c1)OCCO2)C(=O)CN1C(=O)NC2(CCc3ccccc32)C1=O (configuration not stated) | - | 0 | - | 0 | 0 | -
CN(c1ccccc1)S(=O)(=O)c1ccc(Cl)c(C(=O)Nc2ccc(-c3nc4ccccc4[nH]3)cc2)c1 | 0 | 0 | 0 | 0 | 0 | 57
Cn1ccsc1=NC(=O)c1ccc([N+](=O)[O-])o1 | 0 | 0 | 0 | 0 | 0 | 60
Cc1c(C(=O)OCC(C)C)[nH]c2c1C(=O)CC(c1cccs1)C2 (configuration not stated) | 0 | 0 | 0 | 0 | 0 | 55
CN(CC(=O)Nc1ccc(F)cc1)CC(=O)N1CCCCCC1 | - | 0 | - | 0 | 0 | -
O=C(Cc1ccc(Cl)cc1)N/N=C/c1ccccc1 | 0 | 0 | 0 | 0 | 0 | 0
O=C(c1ccccc1)c1coc2c1C(=O)c1ccccc1C2=O | 20 | 0 | 0 | 0 | 0 | 0
CCN1CCN(C(CNS(=O)(=O)c2ccc(OC)cc2)c2cccnc2)CC1 (configuration not stated) | 0 | 0 | 0 | 0 | 0 | 0
Cc1ccc(N=Cc2ccccc2O)cc1Cl | - | 0 | - | - | - | -
C=C(C)CSc1nc2sc3c(c2c(=O)n1C1CCCCC1)CCN(C)C3 | 0 | 0 | 0 | 0 | 0 | 59
COc1ccc(CCN2CC(C(=O)N(C)CC(=O)Nc3ccc(F)c(F)c3F)CC2=O)cc1OC (configuration not stated) | - | 0 | - | - | - | -
Cc1cccc(C)c1NC(=O)CSc1nc2ccccc2c(=O)[nH]1 | 0 | 0 | 0 | 0 | 0 | 0
CCCCCC[n+]1ccccc1/C=C/c1ccc(N(C)C)cc1 | - | 0 | - | - | - | -
O=C(Cc1cccc2ccccc12)N1CCCc2ccccc21 | 0 | 0 | 0 | 0 | 58 | 0
COCCCN1C(=O)C(CC(=O)NCCCN(C)C)CC(C(=O)N2CCOCC2)=C1C (configuration not stated) | - | 0 | - | - | - | -
CCCS(=O)(=O)NC(=O)C1(C)CCN(C(=O)c2c(F)cccc2F)C1 (configuration not stated) | - | 0 | - | - | - | -
Oc1ccccc1C1CCCCC1c1ccccc1 (configuration not stated) | 0 | 0 | 0 | 0 | 0 | 0
c1ccc(-c2nc3ccccn3c2NC2CCCC2)nc1 | 0 | 0 | 0 | 0 | 0 | 0
COc1ccc(S(=O)(=O)NCC(c2cccnc2)N2CCN(Cc3ccccc3)CC2)cc1C (configuration not stated) | 0 | 0 | 0 | 0 | 0 | 57.0
Cc1ccc(/C=C/c2ccc(N(C)C)cc2)[n+](C)c1 | 0 | 0 | 0 | 0 | 0 | 61.3
O=C1ON=C(c2ccccc2)/C1=C/c1ccc(O)c(O)c1 | 0 | 58 | 0 | 0 | 0 | 0
Cc1ccc(N2CCN(C(=O)c3ccccc3Br)CC2)c(C)c1 | 0 | 0 | 0 | 0 | 0 | 0
CC(C)(Oc1ccc(F)cc1)C(=O)OCC(=O)c1ccc(S(C)(=O)=O)cc1 | - | 0 | - | - | 0 | -
SMILES | Fh CTSL1 inh | H9c2 protect | pCIP destab | PP5 primary | JMJD2C inh | T cruzi repl
COc1ccc(NC(=O)c2cccnc2NCCc2ccccc2)cc1 | 44 | 0 | 0 | 0 | 0 | 0
C[C@]12c3[nH]c4ccccc4c3CCN1C(=O)C(CC(=O)NCCN1CCOCC1)C[C@@H]2C(=O)N1CCOCC1 (some centres not stated) | - | 0 | - | - | 0 | -
Nc1c(N(CCC2=CCCCC2)C(=O)c2ccc([N+](=O)[O-])o2)c(=O)[nH]c(=O)n1Cc1ccccc1 | 0 | 0 | - | 0 | 0 | 66
FC(F)(F)c1cccc(NC(=S)NC(c2ccccc2)c2ccccc2)c1 | 0 | 0 | 0 | 0 | 0 | 60
CCOc1cc(CNCCc2ccc(S(N)(=O)=O)cc2)ccc1OCc1ccc(Cl)cc1 | 0 | 0 | 0 | 0 | 0 | 0
COc1ccc(OC)c(Nc2nc(NCCO)c3ccccc3n2)c1 | 0 | 0 | 0 | 0 | 0 | 55.7
Cc1ccc(CN2CCN(CC(=O)N=Nc3c(O)[nH]c4ccccc34)CC2)cc1 | 0 | 0 | 0 | 0 | 0 | 57.7
COc1ccc(C(C)=O)cc1Cn1c(C)c(C(=O)NCc2cccc(C)c2)sc1=O | - | 0 | - | - | - | -
Cc1ccc(C)c(NS(=O)(=O)c2cc(C(=O)Nc3ccccc3-c3ccccc3)ccc2C)c1 | 0 | 0 | 0 | 0 | 0 | 0
COc1ccc(-c2c(C#N)c(N)nc3c2CCc2ccccc2-3)cc1OC | 0 | - | 0 | 0 | 0 | 0
O=C(Nc1cccc(Cl)c1)Nc1ccccc1-n1ccnc1 | 0 | 0 | 0 | 0 | 0 | 56.6
Cc1ccc(C)c(C(C)NC(=O)C2C3CCC(O3)C2C(=O)O)c1 (configuration not stated) | 0 | - | 0 | 82.0 | 0 | 0
O=C(CN1C(=O)NC2(CCCCC2)C1=O)Oc1ccc2ccc(=O)oc2c1 | - | 0 | - | 0 | 0 | -
Clc1ccc(NCc2cccnc2)c(Cl)c1 | 0 | 0 | 0 | 0 | 0 | 0
C(=N\Nc1nc2ccccc2[nH]1)/c1ccccc1 | 0 | 0 | 0 | 0 | 0 | 0
Cc1cc(C=O)c(C)n1-c1cc(C(F)(F)F)ccc1N1CCOCC1 | 0 | 138 | 0 | 0 | 0 | 0
CN(C)CC1C2CCC(C2)C1O (configuration not stated) | - | 0 | - | - | - | -
CCOC(=O)N1[C@@H]2C=C(C)[C@@H]2[C@@H]2[C@@H](C)C(=O)N21 | 18 | 0 | 0 | 0 | 0 | 0
CC(=O)Nc1ccc(C(=O)/C=C/c2ccco2)cc1 | 22.4 | 0 | 0 | 0 | 0 | 0
CCc1sc(C(=O)NC2CCN(C)CC2)cc1Br | 0 | 0 | 0 | 0 | 0 | 61.6
C[C@H](CO)N1C[C@H](C)[C@@H](CN(C)C(=O)Nc2ccccc2)Oc2ccc(NC(=O)Nc3ccc(C(F)(F)F)cc3)cc2C1=O | - | 0 | - | - | - | -
COc1ccc2nc3cc(Cl)ccc3c(C#N)c2c1 | 19 | 0 | 0 | 0 | 0 | 0
Oc1ccc(Cl)cc1C=Nc1ccc2c3c(cccc13)CC2 | 0 | 91 | 0 | 0 | 0 | 0
COc1ccccc1C(=O)Nc1nnc(S(=O)(=O)N(C)Cc2ccccc2)s1 | 0 | 0 | 0 | 0 | 0 | 0
C#CCOCCOCCOCCNc1nc(N2CCN(C(=O)CCCCCCCCCCNC(=O)Cn3cc(C[C@@H](C)O)nn3)CC2)nc(N2CCN(C(=O)CCCCCCCCCCNC(=O)[C@H](CCCCN)n3cc(CCCC(=O)O)nn3)CC2)n1 | 0 | 0 | - | 0 | 0 | -
CCOC(=O)c1c(C)[nH]c(O)c1C=Nc1ccc(Cl)cc1 | 0 | 52 | 0 | 0 | 0 | 0
CC(=O)c1ccc(NC(=O)/C(=C\c2ccc(F)cc2)NC(=O)c2ccco2)cc1 | 0 | 0 | 0 | 0 | 0 | 0
COc1ccc(OC)c(-c2cc(C(=O)Nc3cccc(Cl)c3)no2)c1 | 0 | 0 | 0 | 0 | 0 | 55
COCCn1c(=NC(=O)c2ccc(S(=O)(=O)N3CCCc4ccccc43)cc2)sc2cc(S(C)(=O)=O)ccc21 | 0 | 0 | 0 | 0 | 0 | 0
CCN(CC)P(=O)(Nc1ccc(C)cc1Br)c1ccc(N(C)C)cc1NC(=O)c1ccco1 (configuration not stated) | 0 | 0 | 0 | 0 | 0 | 64.4
